# According to ChEMBL document CHEMBL1141333, “Molecular-targeted antitumor agents. 15. Neolamellarins from the marine sponge Dendrilla nigra inhibit hypoxia-inducible factor-1 activation and secreted vascular endothelial growth factor production in breast tumor cells” (J Nat Prod, 2007):
# Calls of active or inactive are those of the source. The rule behind the calls is not given here.
# Assays:
# T47D [1] = experiment: Antiproliferative activity against human T47D cells under normoxic conditions after 48 hrs; type: functional, cell-based
# Method in brief: (§1)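 T47D proliferation/viability measured by Neutral Red; % inhibition = [1 − OD540(treated)/OD540(control)] × 100. Hypoxic exposure was 1% O2 for 16 or 48 h, with compounds at up to 10 μM. Normoxic incubation was 48 h. Compounds were dissolved as 4 mM DMSO stocks.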
# T47D [2] = experiment: Inhibition of 1,10-phenanthroline-induced HIF1 activation in T47D cells at 10 uM by reporter gene assay; type: cell-based; set-up: scale not given: the % may be the effect or the level left; conditions: Homo sapiens
# Method in brief: (§2)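 Transfected T47D luciferase reporter for HIF-1. HIF-1 was induced either by hypoxia (1% O2) or by 1,10-phenanthroline (10 μM) during compound treatment. Luciferase activity was read out and concentration-response was tested at 1, 3 and 10 μM. Compounds came from 4 mM DMSO stocks. Emetine at 1 μM was the positive control.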
# T47D [3] = experiment: Inhibition of HIF1 activation in T47D cells at 10 uM by reporter gene assay; type: cell-based; conditions: Homo sapiens; method in brief: as §2
# T47D [4] = experiment: Antiproliferative activity against human T47D cells under hypoxic conditions upto 10 uM after 16 to 48 hrs by neutral red assay; type: functional; method in brief: as §1
# T47D [5] = experiment: Inhibition of hypoxia-induced VEGF protein level in T47D cells at 10 uM by ELISA; type: functional, Homo sapiens; set-up: scale not given: the % may be the effect or the level left
# Method in brief: (§3)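 Exponentially grown T47D cells were exposed to compound for 16 h under hypoxia (1% O2) or 1,10-phenanthroline (10 μM). Secreted VEGF in conditioned media was measured by ELISA. Cells were lysed and lysate protein was measured by Micro BCA; VEGF was normalized to lysate protein. Triplicate wells, mean ± SD.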
# [6] = Inhibition of 1,10-phenanthroline-induced HIF1 activation in T47D cells by reporter gene assay; type: cell-based; conditions: Homo sapiens; method in brief: as §2
# T47D [7] = experiment: Inhibition of hypoxia-induced VEGF protein level in T47D cells at 3 uM by ELISA; type: functional, cell-based; conditions: Homo sapiens; method in brief: as §3
# [8] = Inhibition of HIF1 activation in T47D cells by reporter gene assay; type: cell-based; conditions: Homo sapiens; method in brief: as §2
# T47D [9] = experiment: Antiproliferative activity against human T47D cells under normoxic conditions at 10 uM after 48 hrs; type: functional; method in brief: as §1
# T47D [10] = experiment: Inhibition of 1,10-phenanthroline-induced VEGF protein level in T47D cells at 10 uM by ELISA; type: functional, Homo sapiens; set-up: scale not given: the % may be the effect or the level left; method in brief: as §3
# T47D [11] = experiment: Antiproliferative activity against human T47D cells under normoxic conditions at 1 uM after 48 hrs; type: functional; method in brief: as §1
Structure (SMILES),Activity (T47D [1]),Activity (T47D [2]),inhibition (T47D [3]),Activity (T47D [4]),Activity (T47D [5]),IC50 [6],Activity (T47D [7]),IC50 [8],Activity (T47D [9]),Activity (T47D [10]),Activity (T47D [11])
O=C(Cc1ccc(O)cc1)N1CC(c2ccc(O)cc2)=C(c2ccc(O)cc2)C1=O [NEOLAMELLARIN B],inactive,42%,23%,<20%,–,–,–,–,–,–,–
O=C(Cc1ccc(O)cc1)N1C(=O)C(c2ccc(O)cc2)=C(c2ccc(O)cc2)C1O (stereo unspecified) [5-HYDROXYNEOLAMELLARIN B],inactive,33%,22%,<20%,–,–,–,–,–,–,–
O=C(Cc1ccc(O)cc1)n1cc(-c2ccc(O)cc2)c(-c2ccc(O)cc2)c1 [NEOLAMELLARIN A],inactive,58%,26%,<20%,–,–,–,–,–,–,–
O=C(C(O)c1ccc(O)cc1)n1cc(-c2ccc(O)cc2)c(-c2ccc(O)cc2)c1 (racemic) [7-(R/S)-HYDROXYLAMELLARIN A],–,–,98%,<20%,87%,3700 nM,inactive,1900 nM,34%,33%,-8%
